# miR-122 sensor: miR-122 inhibition in Huh7 cells. actives 0.3% (n = 340,000). Huh7 miR-122 Renilla luciferase sensor, 48 h; neutral wells = 0, positive control = 100. activation (reporter increase), % at 12.5 µM. AID 602342;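 active = mean replicate activation score at least 90 and every replicate individually at or above 90; inconclusive = only one of the two criteria met; inactive = neither criterion met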;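 note: higher luciferase means less miR-122 activity so hits act as miR-122 inhibitors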
# ERAP1 HTS inh: blocks human ERAP1 aminopeptidase activity; inhibition, % at 10.7 µM; recombinant ERAP1, Leu-AMC fluorescence, 60 min; AID 652197; Q9NZ08; actives 0.15% (n = 340,000);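 active = mean replicate inhibition of at least 30%, or all replicates individually reaching that 30% level; inactive = mean below 30% and not every replicate reaching it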;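 note: 0% = neutral control wells and 100% = L-leucinethiol positive control wells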
# GSIS activator: primary screen for activators of insulin secretion dependent on glucose, INS-1E cells, GLuc reporter luminescence; AID 743287; activation, % at 16.6 µM; INS-1E GLuc reporter insulin secretion, 2-3 h; actives 0.61% (n = 370,000);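 active = lowest replicate activation of at least 40%, so every replicate reaches that level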;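 note: 0% = median of neutral control wells and 100% = median of IBMX positive control wells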
# DENV2 CPE rescue: DENV2-induced cell death inhibition. DENV2-infected cells, cytopathic effect rescue, plate reader. CPE inhibition, % at 9.99 µM. actives 1.7% (n = 350,000); in the data active = CPE inhibition above about 20%, passing the limit was not always enough; inconclusive = no clear call, values can overlap the other calls; tested in BHK-21 cells;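 note: 0% = median of neutral control wells and 100% = median of positive control wells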
# E-sel inducer: induces E-selectin expression in human endothelial cells; P16581; HUVEC E-selectin immunofluorescence imaging; normalized: neutral wells 0, TNF-alpha wells 100; activation, % at 7.58 µM; actives 0.37% (n = 260,000); AID 686992;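 active = mean E-selectin-positive cell signal at least 10% of the positive control, reached in at least 60% of replicates, without over 20% cell loss; inconclusive = no rule given, readout overlaps actives, possibly toxicity-flagged; inactive = the rest, including those meeting only one limit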
# Target sequence (P16581 whole entry, looked up): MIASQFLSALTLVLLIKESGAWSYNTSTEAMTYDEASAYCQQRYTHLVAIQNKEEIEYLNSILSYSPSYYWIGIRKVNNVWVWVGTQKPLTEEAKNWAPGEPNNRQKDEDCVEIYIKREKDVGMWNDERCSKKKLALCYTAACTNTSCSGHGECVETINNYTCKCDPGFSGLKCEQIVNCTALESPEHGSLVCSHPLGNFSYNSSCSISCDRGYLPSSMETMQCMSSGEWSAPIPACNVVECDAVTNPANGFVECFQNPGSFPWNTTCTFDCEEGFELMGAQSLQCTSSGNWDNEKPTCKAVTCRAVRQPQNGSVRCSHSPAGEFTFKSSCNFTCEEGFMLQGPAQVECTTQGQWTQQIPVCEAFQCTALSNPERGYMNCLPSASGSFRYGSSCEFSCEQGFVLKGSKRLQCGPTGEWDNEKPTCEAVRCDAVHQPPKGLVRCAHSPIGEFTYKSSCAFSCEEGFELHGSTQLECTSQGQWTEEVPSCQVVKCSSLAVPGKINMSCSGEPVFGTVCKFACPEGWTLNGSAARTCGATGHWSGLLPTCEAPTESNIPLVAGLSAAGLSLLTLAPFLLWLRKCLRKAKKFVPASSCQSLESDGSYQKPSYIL
#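 Read-out: % PE-positive cells | Test system: HUVEC | Doses: One compound dose added by pin transfer | Buffer or medium: EGM-2 over gelatin coat | Signal: Immunofluorescence imaging | Benchmarks: TNF-alpha, DMSO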
# CFTR F508del cor: CFTR F508del correction in bronchial cells | CFBE cells, YFP halide quenching; stimulated with forskolin plus potentiator P3; % fluorescence drop versus neutral controls | activity (quench increase), % at 7.58 µM | actives 0.36% (n = 350,000);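 active = mean added fluorescence quench of at least 8% versus neutral control, with both replicates also reaching 8%; inconclusive = only one of the mean or replicate conditions met; inactive = mean below 8% and not both replicates reaching 8%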;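 note: cells transiently co-express mutant CFTR-F508del with the halide-sensitive YFP; corrector assay measuring rescue of mutant channel to the surface after 24 h compound exposure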
# * marks the source's active call; other numbers are inactive results; ? = inconclusive; . = no result shown; [ ] = dose if it differs, or a comment. Sampled rows, rich in hits. Any-hit rate of the full collection: about 2.6%.
SMILES,miR-122 sensor,ERAP1 HTS inh,GSIS activator,DENV2 CPE rescue,E-sel inducer,CFTR F508del cor
CCN(CC(=O)Nc1ccc(NC(C)=O)cc1)C(=O)c1ccc(N2CCC(C)CC2)c([N+](=O)[O-])c1,19,3,-45,1,-1,41*
Cc1cc(C(=O)NNC(=O)c2ccc(Cl)c(S(N)(=O)=O)c2)c(C)o1,1,-2,18,6,0,8.7*
COc1cc(C)c(C2NC(=O)c3ccccc3N2)cc1C (stereo not drawn),14,-1,.,-7,.,4
COCC(=O)Nc1ccc2c(c1)[C@@H]1C[C@@H](CC(=O)N(C)C)O[C@H](CO)[C@@H]1O2,4[16.7 µM],.,-8,18,0,-2
O=C(Nc1ccccc1)N1CCCCN2[C@@H](CO)[C@@H](c3ccc(C#Cc4ccccc4)cc3)[C@@H]2C1,-10[16.7 µM],5,-8,0,0,-6
COC(=O)c1ccsc1NC(=O)c1ccccc1,-3,3,6,13,0,8.6*
C[C@@H]1CN([C@H](C)CO)C(=O)c2cc(NC(=O)Nc3ccc4c(c3)OCO4)ccc2O[C@@H](C)CCCCO[C@H]1CN(C)Cc1ccncc1,-1[16.7 µM],1,-19,-9,0,-1
COc1ccc(S(=O)(=O)N(C)C[C@@H]2Oc3c(NS(=O)(=O)c4ccc(F)cc4)cccc3C(=O)N([C@H](C)CO)C[C@@H]2C)cc1,-1[16.7 µM],.,-19,?,62*,1
O=C1/C(=C\c2ccc(Cl)cc2)CCC1CNc1ccc(Cl)cc1 (stereo not drawn),.,-3,.,63*,0,0
C[C@H](NC(=O)C[C@@H]1CC[C@H]2[C@@H](COC[C@@H](O)CN2C(=O)Nc2ccccc2)O1)c1ccccc1,5[16.7 µM],0,-4,-3,0,-2
CCn1c(=O)c2cc(S(=O)(=O)NC3CCCCC3)ccc2n(CC)c1=O,98*,.,.,.,.,.
COc1ccc(C#Cc2ccc3c(c2)[C@H]2[C@H](CCN2C(=O)c2ccccc2F)[C@H](CO)N3C)cc1,28[16.7 µM],.,-6,.,0,1
COc1ccc(S(=O)(=O)N(C)C[C@H]2Oc3ccc(NC(=O)Nc4ccc(F)cc4)cc3C(=O)N([C@H](C)CO)C[C@H]2C)cc1,101*[16.7 µM],2,-24,-6,0,2
Cc1ccccc1Cc1c(C)nc2nc(SCC(=O)NCc3ccco3)nn2c1C,10,.,.,.,.,.
N/C(=N\OC(=O)COc1ccc(Br)cc1Cl)c1ccncc1,.,-1,4,11,1,2
O=C(CN(C1CCCCC1)S(=O)(=O)c1ccc(Cl)cc1)NCc1cccnc1,100*,.,.,.,.,.
CN1c2ccc(C#Cc3cccnc3)cc2[C@@H]2[C@@H](CCN2S(=O)(=O)c2cccc(F)c2)[C@@H]1CO,1[16.7 µM],-1,-35,?,1,1
O=C(COc1ccc(-c2ccccc2)cc1)N1CCN(S(=O)(=O)Cc2ccccc2)CC1,99*,.,.,.,.,.
C/C=C/c1ccc([C@@H]2[C@@H](CNC(=O)C3CC3)N(C(=O)CC)[C@H]2CO)cc1,54[16.7 µM],0,8,26*,0,-3
CN(C(=O)c1ccc(Br)o1)C1CCCCC1,-4,4,12,61*,0,0
COc1ccc(NS(=O)(=O)c2cc(NC(=O)c3cnccn3)ccc2N2CCCC2)cc1,104*,3,5,2,1,.
Cc1cc(C)c(NC(=O)Cn2nnc(C(=O)NCc3cccs3)c2N)c(C)c1,-2,.,.,.,.,.
CN(C)C(=O)C[C@H]1CC[C@@H]2[C@H](COc3ccc(NC(=O)C4CCC4)cc3C(=O)N2C)O1,.,0,12,7,0,-1
COc1ccc(/C=C(\CC(=O)O)c2nc3ccccc3s2)cc1O,-9,2,2,3,1,0
COc1cc(OC)cc(C(=O)NNC(=O)CCC(=O)c2cc(C)sc2C)c1,.,-1,-17,73*,5,-1
SMILES,miR-122 sensor,ERAP1 HTS inh,GSIS activator,DENV2 CPE rescue,E-sel inducer,CFTR F508del cor
COc1ccc(C(=O)CSc2nnc(-c3cccs3)n2-c2ccccc2)cc1,-3,.,46*,.,.,.
Cc1ccc2nc(NCCCO)nc(-c3ccccc3)c2c1,-3,.,.,.,.,.
CO[C@H](CN(C)S(=O)(=O)c1cccc(Cl)c1)[C@H](C)CN([C@@H](C)CO)S(=O)(=O)c1cccc(Cl)c1,.,3,-11,-2,0,0
Cc1ccc(S(=O)(=O)Nc2ccc3c(c2)C(=O)N([C@H](C)CO)C[C@H](C)[C@H](CN(C)S(=O)(=O)c2c(C)noc2C)OCCCC[C@H](C)O3)cc1,-6[16.7 µM],-1,-3,31*,.,1
N#Cc1cccc(-c2ccc(C3[C@@H]4CN(S(=O)(=O)c5ccccc5F)C[C@H]3N4)cc2)c1 (stereo partly drawn),.,6,0,-2,0,2
Cc1ccc(NC(=O)CSC(C)C(=O)OCC(=O)N2CCN(C(=O)c3ccco3)CC2)cc1 (stereo not drawn),0,4,11,86*,.,-1
CS(=O)(=O)N1C[C@@H]2C(c3ccc(-c4ccc(F)cc4)cc3)[C@H](C1)N2CC1CC1 (stereo partly drawn),.,.,-20,.,.,.
CCCC#Cc1ccc2c(c1)O[C@@H](CN(C)C(=O)Nc1ccccc1F)[C@H](C)CN([C@@H](C)CO)S2(=O)=O,35[16.7 µM],-2,-25,3,0,5
COc1ccc(S(=O)(=O)N(C)C[C@@H]2OCCCC[C@H](C)Oc3ccc(NC(=O)c4ccccc4)cc3C(=O)N([C@H](C)CO)C[C@@H]2C)cc1,-2[16.7 µM],-4,18,44*,0,1
C=CCn1c(SCC(=O)Nc2nc3ccccc3s2)nc(O)c(CC)c1=O,-1,-27,.,17,33*,2
CN1CCN(C(=O)c2ccc(CN(c3ccccc3)S(=O)(=O)c3ccccc3)cc2)CC1,-4,.,-2,-4,-1,12*
C/C(=N\NC(=O)c1nnn(-c2nonc2N)c1-c1ccccc1)c1cccnc1,5,1,1,96*,.,1
CC1=CC(c2ccccc2)n2nc(NC(=O)CCCC(=O)O)nc2N1 (stereo not drawn),.,-4,8,1,.,-1
CCC(=O)N1[C@@H]2c3cccc(=O)n3C[C@H]1[C@H](CO)[C@H]2C(=O)N1CCCCC1,-7[16.7 µM],7,3,18,0,0
Cc1ncc(N=Nc2ccc(F)cc2)c(-c2ccc(Cl)cc2)n1,-5,.,59*,.,.,.
COc1ccc(S(=O)(=O)N(C)C[C@H]2Oc3c(NC(=O)C4CCCCC4)cccc3C(=O)N([C@H](C)CO)C[C@H]2C)cc1,-5[16.7 µM],2,10,-5,0,0
O=C(CNC1CCCCC1)NN=C(c1ccccc1)c1ccccc1,.,0,-1,5,.,12*
C[C@H](CO)N1C[C@H](C)[C@H](CN(C)CC2CC2)Oc2cc(C#Cc3ccccc3)ccc2S1(=O)=O,-1[16.7 µM],-3,-6,5,0,-2

# Screening data: PubChem, Broad Institute
